Results pooled from the literature.
Target: Mitogen-activated protein kinase kinase kinase 9 (MAP3K9, Homo sapiens, UniProt P80192)
Observed: enzyme activity
Action: inhibitor

With `Cc1sc(C(=O)NC2COC2)cc1-n1cc(NC(=O)Nc2c(F)cccc2Cl)cn1` the remaining activity was 87.5% (10 µM).
The remaining activity of `CCN(CC)c1ccc(C2=NNC(=O)CC2C)cc1[N+](=O)[O-]` (stereo not shown) is reported as 100% (10 µM).
`CN1CCc2cc(Nc3ncc(C4CC4)c(NCCCNC(=O)C4CCC4)n3)ccc2C1` gave a remaining activity of 14% (radiometric; 1 µM).
`Cc1ccc(C(=O)Nc2ccc(CN3CCN(C)CC3)c(C(F)(F)F)c2)cc1C#Cc1cnc2cccnn12` gave a remaining activity of 96% (23.5 nM).
`Cc1cnc(NC2CCOCC2)nc1-n1cnc(C(=O)NC(CN)c2cc(F)cc(Cl)c2)c1` (stereo not shown) gave a remaining activity of 94% (radiometric; 1 µM).
`CC(C)(C)c1nc(-c2cccc(NS(=O)(=O)c3c(F)cccc3F)c2F)c(-c2ccnc(N)n2)s1` gave a remaining activity of 70% (radiometric; 1 µM).
For `FC(F)c1nc2ccccc2n1-c1nc(N2CCOCC2)nc(N2CCOCC2)n1`, the remaining activity was 86% (10 µM).
`O=C(Nc1cnn(-c2csc(C(=O)NC3COC3)c2)c1)Nc1c(F)cccc1Cl` has a remaining activity of 88.5% (5 µM).
For `COc1cc(Cl)c(C(=O)N[C@@H](CN[C@H]2CC[C@@H](N)CC2)Cc2ccc(C#N)cc2)cc1-c1ccc(CN[C@H](C)c2ccc(C)cc2)o1`, the remaining activity was 97% (1 µM).
With `Cc1nn(CC(F)(F)F)cc1Nc1ncc(Br)c(NCCc2cnc[nH]2)n1` the remaining activity was 30% (radiometric; 1 µM).
`Oc1cccc(-c2nc(N3CCOCC3)c3oc4ncccc4c3n2)c1` gave a remaining activity of 65% (10 µM).
`Cc1nn(CC(F)(F)F)cc1Nc1nccc(NCc2ccc(S(N)(=O)=O)cc2)n1` has a remaining activity of 97% (radiometric; 1 µM).
With `COc1cc(Nc2cnc(C#N)c(O[C@H](C)CN(C)C)n2)ncc1-c1cnn(C)c1` the remaining activity was 48% (radiometric; 10 µM).
`O=C(NCCCNc1ccnc(Nc2cccc(NC(=O)N3CCCC3)c2)n1)C1CCC1` gave a remaining activity of 79% (radiometric; 1 µM).
`CC(C)(O)[C@H]1CC[C@H](Nc2ccc3ncc(-c4cccc(C(F)(F)F)c4)n3n2)CC1` has a remaining activity of 77% (1 µM).
With `NS(=O)(=O)c1ccc(CNc2ccnc(Nc3cccc(CN4CCOCC4)c3)n2)cc1` the remaining activity was 81% (radiometric; 1 µM).
`CCCOc1ccc(OC)c(F)c1C(=O)c1ccc(C(=O)N[C@@H]2CNC[C@H]2NC(=O)c2ccc3[nH]ncc3c2)cc1` gave a remaining activity of 32% (10 µM).
The remaining activity of `CC(C)(C)c1nc2c(s1)c1nc(N)ncc1c1ccc(NS(=O)(=O)c3c(F)cccc3F)c(F)c12` is reported as 66% (radiometric; 1 µM).
`Cc1nn(CC(F)(F)F)cc1Nc1ncc(C2CC2)c(NCc2ccc(S(N)(=O)=O)cc2)n1` has a remaining activity of 90% (radiometric; 1 µM).
